Measurements from ChEMBL document CHEMBL1148105, “Bioactive metabolites from a marine-derived strain of the fungus Emericella variecolor” (2002).
Calls of active or inactive are those of the source. No cut-off for these calls is given here.

Assays:
SK-MEL-5 = test: Growth inhibition of human SK-MEL-5 cells; type: functional; details: read-out: pTGI
In short: (§1)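 Run in the NCI 60-cell-line screen under the standard NCI protocol. Cells were tested at concentrations up to 10^-4 M. Potency was expressed as GI50 (M), taken from the NCI mean-graph data.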

HCT-15 = test: Growth inhibition of human HCT15 cells; type: functional
In short: (§2)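 Tested in the NCI 60-cell-line screen using the standard NCI protocol, with concentrations up to 10^-4 M. Growth inhibition is reported as GI50 (M), taken from the NCI mean graphs.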

Staphylococcus aureus = test: Antimicrobial activity against Staphylococcus aureus at 100 ug/ml; type: functional, organism-based
CAKI-1 = test: Growth inhibition of human Caki1 cells; type: functional; in short: as §2
LOX IMVI = test: Growth inhibition of human LOXIMVI cells; type: functional; in short: as §2
Malme-3M = test: Growth inhibition of human MALME-3M cells; type: functional; in short: as §2
MDA-N = test: Growth inhibition of human MDA-N cells; type: functional; in short: as §2
OVCAR-5 = test: Growth inhibition of human OVCAR5 cells; type: functional; in short: as §2
SNB-75 = test: Growth inhibition of human SNB75 cells; type: functional; in short: as §1
SK-MEL-28 = test: Growth inhibition of human SK-MEL-28 cells; type: functional; in short: as §1
Bacillus subtilis = test: Antimicrobial activity against Bacillus subtilis at 100 ug/ml; type: functional, organism-based
Candida albicans = test: Antimicrobial activity against Candida albicans at 100 ug/ml; type: functional, organism-based
786-0 = test: Growth inhibition of human 786-0 cells; type: functional; in short: as §2
UACC-257 = test: Growth inhibition of human UACC257 cells; type: functional; in short: as §1
MDA-MB-435 = test: Growth inhibition of human MDA-MB-435 cells; type: functional; in short: as §2
Proteus sp. = test: Antimicrobial activity against Proteus sp. at 100 ug/ml; type: functional, organism-based
NCI-H522 = test: Growth inhibition of human NCI-H522 cells; type: functional; in short: as §2
IGROV-1 = test: Growth inhibition of human IGROV1 cells; type: functional; in short: as §2
SF-268 = test: Growth inhibition of human SF268 cells; type: functional; in short: as §1
SR = test: Growth inhibition of human SR cells; type: functional; in short: as §1
PC-3 = test: Growth inhibition of human PC3 cells; type: functional; in short: as §1
K562 = test: Growth inhibition of human K562 cells; type: functional; in short: as §2
NCI-H322M = test: Growth inhibition of human NCI-H322M cells; type: functional; in short: as §2
MDA-MB-231 = test: Growth inhibition of human MDA-MB-231 cells; type: functional; in short: as §2
CCRF-CEM = test: Growth inhibition of human CCRF-CEM cells; type: functional; in short: as §2
NCI/ADR-RES = test: Growth inhibition of human NCI/ADR-RES cells; type: functional; in short: as §2
MOLT-4 = test: Growth inhibition of human MOLT4 cells; type: functional; in short: as §2
HOP-62 = test: Growth inhibition of human HOP62 cells; type: functional; in short: as §2
HT-29 = test: Growth inhibition of human HT-29 cells; type: functional
TK-10 = test: Growth inhibition of human TK10 cells; type: functional; in short: as §1
SK-MEL-2 = test: Growth inhibition of human SK-MEL-2 cells; type: functional; in short: as §1
HCT-116 = test: Growth inhibition of human HCT116 cells; type: functional; in short: as §2
HCC 2998 = test: Growth inhibition of human HCC2998 cells; type: functional; in short: as §2
[1] = Growth inhibition of human RPMI8266 cells; type: functional; in short: as §1
[2] = read-out: pLC50 (the source's name) (converted)

## COc1cccc(/C=C/[C@H]2O[C@@H](C)[C@H](O)[C@@H]2O)c1CO [VARITRIOL]
SK-MEL-5
  TGI: > 100 µM
HCT-15
  GI50: > 100 µM
HCT-15; [2]
  CC50: > 100 µM
HCT-15; read-out: pTGI
  TGI: > 100 µM
Staphylococcus aureus
  Activity: inactive
CAKI-1
  GI50: > 100 µM
CAKI-1; [2]
  CC50: > 100 µM
CAKI-1; read-out: pTGI
  TGI: > 100 µM
LOX IMVI
  GI50: > 100 µM
LOX IMVI; [2]
  CC50: > 100 µM
LOX IMVI; read-out: pTGI
  TGI: > 100 µM
Malme-3M
  GI50: > 100 µM
Malme-3M; [2]
  CC50: > 100 µM
Malme-3M; read-out: pTGI
  TGI: > 100 µM
MDA-N
  GI50: > 100 µM
MDA-N; [2]
  CC50: > 100 µM
MDA-N; read-out: pTGI
  TGI: > 100 µM
OVCAR-5
  GI50: 67.6 µM
OVCAR-5; [2]
  CC50: > 100 µM
OVCAR-5; read-out: pTGI
  TGI: > 100 µM
SNB-75
  GI50: 0.245 µM
SNB-75; [2]
  CC50: > 100 µM
SNB-75; read-out: pTGI (converted)
  TGI: 1.02 µM
SK-MEL-28
  GI50: > 100 µM
SK-MEL-28; [2]
  CC50: > 100 µM
SK-MEL-28; read-out: pTGI
  TGI: > 100 µM
Bacillus subtilis
  Activity: inactive
Candida albicans
  Activity: inactive
786-0
  GI50: > 100 µM
786-0; [2]
  CC50: > 100 µM
786-0; read-out: pTGI
  TGI: > 100 µM
UACC-257
  GI50: > 100 µM
UACC-257; [2]
  CC50: > 100 µM
UACC-257; read-out: pTGI
  TGI: > 100 µM
MDA-MB-435
  GI50: > 100 µM
MDA-MB-435; [2]
  CC50: > 100 µM
MDA-MB-435; read-out: pTGI
  TGI: > 100 µM
Proteus sp.
  Activity: inactive
NCI-H522
  GI50: > 100 µM
NCI-H522; [2]
  CC50: > 100 µM
NCI-H522; read-out: pTGI
  TGI: > 100 µM
IGROV-1
  GI50: > 100 µM
IGROV-1; [2]
  CC50: > 100 µM
IGROV-1; read-out: pTGI
  TGI: > 100 µM
SF-268
  GI50: > 100 µM
SF-268; [2]
  CC50: > 100 µM
SF-268; read-out: pTGI
  TGI: > 100 µM
SR
  GI50: > 100 µM
SR; [2]
  CC50: > 100 µM
SR; read-out: pTGI
  TGI: > 100 µM
PC-3
  GI50: > 100 µM
PC-3; [2]
  CC50: > 100 µM
PC-3; read-out: pTGI
  TGI: > 100 µM
K562
  GI50: > 100 µM
K562; [2]
  CC50: > 100 µM
K562; read-out: pTGI
  TGI: > 100 µM
NCI-H322M
  GI50: > 100 µM
NCI-H322M; [2]
  CC50: > 100 µM
NCI-H322M; read-out: pTGI
  TGI: > 100 µM
MDA-MB-231
  GI50: > 100 µM
MDA-MB-231; [2]
  CC50: > 100 µM
MDA-MB-231; read-out: pTGI
  TGI: > 100 µM
CCRF-CEM
  GI50: 25.7 µM
CCRF-CEM; [2]
  CC50: > 100 µM
CCRF-CEM; read-out: pTGI (converted)
  TGI: 70.8 µM
NCI/ADR-RES
  GI50: > 100 µM
NCI/ADR-RES; [2]
  CC50: > 100 µM
NCI/ADR-RES; read-out: pTGI
  TGI: > 100 µM
MOLT-4
  GI50: > 100 µM
MOLT-4; [2]
  CC50: > 100 µM
MOLT-4; read-out: pTGI
  TGI: > 100 µM
HOP-62
  GI50: > 100 µM
HOP-62; [2]
  CC50: > 100 µM
HOP-62; read-out: pTGI
  TGI: > 100 µM
HT-29
  GI50: > 100 µM
HT-29; [2]
  CC50: > 100 µM
HT-29; read-out: pTGI
  TGI: > 100 µM
TK-10
  GI50: > 100 µM
TK-10; [2]
  CC50: > 100 µM
TK-10; read-out: pTGI
  TGI: > 100 µM
SK-MEL-2
  GI50: > 100 µM
SK-MEL-2; [2]
  CC50: > 100 µM
SK-MEL-2; read-out: pTGI
  TGI: > 100 µM
HCT-116
  GI50: > 100 µM
HCT-116; [2]
  CC50: > 100 µM
HCT-116; read-out: pTGI
  TGI: > 100 µM
HCC 2998
  GI50: > 100 µM
HCC 2998; [2]
  CC50: > 100 µM
HCC 2998; read-out: pTGI
  TGI: > 100 µM
[1]
  GI50: > 100 µM
[1]; [2]
  CC50: > 100 µM
[1]; read-out: pTGI
  TGI: > 100 µM
